Laboratory results reported in ChEMBL document CHEMBL4334447, “Discovery of 4-Aminoquinoline-3-carboxamide Derivatives as Potent Reversible Bruton's Tyrosine Kinase Inhibitors for the Treatment of Rheumatoid Arthritis” (J Med Chem, 2019).

Experiment: Toxicity in complete freund's adjuvant-induced DBA/1 mouse arthritis model assessed as effect on appetite at 0.2 mg/kg, po qd administered starting from 29 day post-CFA challenge and measured on day 29, 33, 36, 40 and 43
Assay type: organism-based
Settings: in vivo, 696 h
Outline: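 CIA in male DBA/1 mice: intradermal bovine type II collagen in CFA on day 0, collagen II in IFA boost on day 20. Randomized on day 29 and given oral doses once daily (n=6 per group) alongside vehicle and naive groups. Body weights recorded over the study days.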

SMILES: C[C@@H]1C[C@H]2[C@@H]3CCC4=CC(=O)C=C[C@]4(C)[C@@]3(F)[C@@H](O)C[C@]2(C)[C@@]1(O)C(=O)CO [DEXAMETHASONE]
- Activity: Toxic
